Drawing on ChEMBL document CHEMBL1137655, “Isoxyl activation is required for bacteriostatic activity against Mycobacterium tuberculosis” (2007), this text covers Activity for one molecule.

Format in all cases: functional, organism-based
Common to all, as to settings: Mycobacterium bovis BCG str. Pasteur 1173P2

In experiment [1] the test system is Mycobacterium tuberculosis variant bovis. The experiment is described as follows: Inhibition of mycolic acid synthesis in Mycobacterium bovis BCG Pasteur 1173P2 sonicates assessed as inhibition of ketomycolates production using partially purified EthA as cofactor by autoradiography. In short, it runs like this:
(§1)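 BCG sonicate (3 mg protein) with 1 μCi [1,2-14C]acetate, ISO 0, 2 or 5 μg/ml final, ±purified EthA (up to 10 μg), 25 mM Tris-HCl pH 7.5; 10 min ice, 2 h 37°C; mycolic acid methyl esters by TLC (hexane:ethyl acetate 95:5) and autoradiography.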

Experiment [2] shares this test system. The experiment is described as follows: Inhibition of mycolic acid synthesis in Mycobacterium bovis BCG Pasteur 1173P2 sonicates assessed as inhibition of alphamycolates production using partially purified EthA as cofactor by autoradiography. Summed up:
as §1

The test system is the same in experiment [3]. Briefly: Inhibition of mycolic acid synthesis in Mycobacterium bovis BCG Pasteur 1173P2 sonicates assessed as inhibition of ketomycolates production by autoradiography. In short, it runs like this:
as §1

Experiment [4] shares this test system. The experiment is described as follows: Inhibition of mycolic acid synthesis in Mycobacterium bovis BCG Pasteur 1173P2 sonicates assessed as inhibition of alphamycolates production by autoradiography. Summed up:
as §1

Active and inactive are the calls of the source. The calls are words filed in the database; no cut-off is given here.

With `CC(C)CCOc1ccc(NC(=S)Nc2ccc(OCCC(C)C)cc2)cc1` [TIOCARLIDE], the outcome in experiment [1] and in experiment [2] was inactive. Besides, the result in experiment [3] and in experiment [4] was Active.
